Laboratory results reported in ChEMBL document CHEMBL4339251, “Prenylated Bibenzyls from the Chinese Liverwort Radula constricta and Their Mitochondria-Derived Paraptotic Cytotoxic Activities” (J Nat Prod, 2019).
pIC50: −log10 of the molar value. Where a name gives a salt, the structure may show the parent alone. Calls of active or inactive are those of the source. The calls are words filed in the database; no cut-off is given here.

Experiments:
Type in all cases: functional, cell-based
[1] = tested on: KB; assay: Cytotoxicity in human KB cells assessed as reduction in cell viability incubated for 48 hrs by MTT assay
Method in brief: (§1)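 MTT viability. U251 and NCI-H1299 were grown in DMEM, the other lines in RPMI 1640, each with 10% FBS, penicillin and streptomycin, at 37 °C in 5% CO2. Cells were seeded in 96-well plates overnight and exposed to a range of concentrations. MTT (5 mg/mL) was added for 4 h, formazan was dissolved in DMSO and absorbance read at 570 nm. Three independent experiments.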

[2] = tested on: U-251; assay: Cytotoxicity in human U251 cells assessed as reduction in cell viability incubated for 48 hrs by MTT assay; settings: U-251, 48 h; method in brief: as §1
[3] = tested on: SW-620; assay: Cytotoxicity in human SW620 cells assessed as reduction in cell viability incubated for 48 hrs by MTT assay; settings: SW-620, 48 h; method in brief: as §1
[4] = tested on: NCI-H1299; assay: Cytotoxicity in human NCI-H1299 cells assessed as reduction in cell viability incubated for 48 hrs by MTT assay; settings: NCI-H1299, 48 h; method in brief: as §1
[5] = tested on: HepG2; assay: Cytotoxicity in human HepG2 cells assessed as reduction in cell viability incubated for 48 hrs by MTT assay; settings: HepG2, 48 h
Method in brief: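 MTT viability. Cells were seeded in 96-well plates overnight and exposed to a range of concentrations. MTT (5 mg/mL) was added for 4 h, formazan was dissolved in DMSO and absorbance read at 570 nm. Three independent experiments.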

[6] = tested on: MCF7; assay: Cytotoxicity in human MCF7 cells assessed as reduction in cell viability incubated for 48 hrs by MTT assay; settings: MCF7, 48 h; method in brief: as §1
[7] = tested on: SMMC-7721; assay: Cytotoxicity in human SMMC7721 cells assessed as reduction in cell viability incubated for 48 hrs by MTT assay; settings: SMMC-7721, 48 h; method in brief: as §1
[8] = tested on: A549; assay: Cytotoxicity in human A549 cells assessed as reduction in cell viability incubated for 48 hrs by MTT assay; settings: A549, 48 h; method in brief: as §1
[9] = tested on: HT-29; assay: Cytotoxicity in human HT-29 cells assessed as reduction in cell viability incubated for 48 hrs by MTT assay; settings: HT-29, 48 h; method in brief: as §1
[10] = tested on: A549; assay: Induction of cytoplasmic vacuolization in human A549 cells

| SMILES | pIC50 [1] | pIC50 [2] | pIC50 [3] | pIC50 [4] | pIC50 [5] | pIC50 [6] | pIC50 [7] | pIC50 [8] | pIC50 [9] | Activity [10] |
| --- | --- | --- | --- | --- | --- | --- | --- | --- | --- | --- |
| COC(=O)c1c(CCc2ccccc2)cc2c(c1O)CC(C(C)(C)O)O2 (racemic) | < 4.40 | < 4.40 | < 4.40 | < 4.40 | < 4.40 | < 4.40 | < 4.40 | < 4.40 | < 4.40 |  |
| COC(=O)c1c(CCc2ccccc2)cc(O)c2c1OC(C)(C)C(O)C2 (racemic) | < 4.40 | < 4.40 | < 4.40 | < 4.40 | < 4.40 | < 4.40 | < 4.40 | < 4.40 | < 4.40 |  |
| CC(C)=CCCC(C)(O)CCc1c(O)cc(O)cc1CCc1ccccc1 (racemic) | 4.53 | 4.44 | < 4.40 | < 4.40 | < 4.40 | < 4.40 | 4.41 | < 4.40 | < 4.40 |  |
| CC(C)(O)[C@H]1CC[C@@]2(C)Oc3cc(O)cc(CCc4ccccc4)c3[C@@H]1[C@H]2O | < 4.40 | < 4.40 | < 4.40 | < 4.40 | < 4.40 | < 4.40 | < 4.40 | < 4.40 | < 4.40 |  |
| CC(C)=CCCC1(C)Oc2cc(O)cc(CCc3ccccc3)c2CC1O (racemic) | < 4.40 | < 4.40 | < 4.40 | < 4.40 | < 4.40 | < 4.40 | < 4.40 | < 4.40 | < 4.40 |  |
| CC(C)=CCC[C@@]1(C)C=Cc2c(CCc3ccccc3)cc(O)cc2O1 | 4.55 | 5.05 | 4.73 | < 4.40 | 4.46 | < 4.40 | 4.61 | < 4.40 | < 4.40 |  |
| C=C(C)[C@H]1CC[C@@]2(C)Oc3cc(O)cc(CCc4ccccc4)c3[C@@H]1[C@H]2O | 4.42 | 4.84 | 4.67 | < 4.40 | 4.50 | 4.43 | 4.55 | 4.55 | 4.45 |  |
| COC(=O)c1c(CCc2ccccc2)cc2c(c1O)CC(O)C(C)(C)O2 (racemic) | < 4.40 | < 4.40 | < 4.40 | < 4.40 | < 4.40 | < 4.40 | < 4.40 | < 4.40 | < 4.40 |  |
| CC1=CCc2c(O)cc(CCc3ccccc3)cc2OC1 | < 4.40 | < 4.40 | < 4.40 | < 4.40 | < 4.40 | < 4.40 | < 4.40 | < 4.40 | < 4.40 |  |
| C=C(CCC=C(C)C)[C@H](O)Cc1c(O)cc(O)cc1CCc1ccccc1 | 4.77 | 5.04 | 4.82 | < 4.40 | 4.69 | 4.73 | 4.80 | 4.59 | 4.70 |  |
| COc1cccc2c1C(=O)c1c(O)c3c(c(O)c1C2=O)C[C@@](O)(C(=O)CO)C[C@@H]3O[C@H]1C[C@H](N)[C@H](O)[C@H](C)O1 [DOXORUBICIN HYDROCHLORIDE] | 5.49 | 5.54 | 5.92 | 6.10 |  |  | 6.10 |  | 5.42 |  |
| O=C1C=Cc2c(O)cc(CCc3ccccc3O)cc2OC1 | < 4.40 | 4.66 | 4.86 | < 4.40 | < 4.40 | 4.48 | 4.83 | < 4.40 | < 4.40 |  |
| CC(C)=CCC/C(C)=C/Cc1c(O)cc(O)cc1CCc1ccccc1 | 4.59 | 5.03 | 4.59 | < 4.40 | 4.44 | < 4.40 | 4.61 | < 4.40 | < 4.40 |  |
| CC1=CC(=O)c2c(O)cc(CCc3ccccc3O)cc2OC1 | < 4.40 | < 4.40 | < 4.40 | < 4.40 | < 4.40 | < 4.40 | < 4.40 | < 4.40 | < 4.40 |  |
| C=C(C)C(O)Cc1c(O)cc(CCc2ccccc2)c(C(=O)OC)c1O (racemic) | < 4.40 | 5.06 | 4.65 | < 4.40 | 4.46 | 4.42 | 5.05 | 4.44 | 4.53 |  |
| CC1=CCc2c(O)cc(CCc3ccccc3O)cc2OC1 | < 4.40 | 4.41 | < 4.40 | < 4.40 | 4.55 | < 4.40 | 4.40 | 4.54 | 4.61 | Active |
| C=C(C)[C@@H](O)CC/C(C)=C/Cc1c(O)cc(O)cc1CCc1ccccc1 | 4.76 | < 4.40 | 4.71 | < 4.40 | 4.65 | 4.54 | 4.53 | 4.59 | 4.54 | Active |
| CC1(C)[C@@H]2c3c(CCc4ccccc4)cc(O)cc3O[C@]3(C)CC[C@H]1[C@H]23 | 4.80 | 4.59 | 4.98 | 5.12 | 4.88 | 4.70 | 4.87 | 5.01 | < 5.00 | Active |
| COc1cc(CCc2ccccc2)c2c(c1)OC(C)(C)CC2 | < 4.40 | 4.58 | < 4.40 | < 4.40 | < 4.40 | < 4.40 | < 4.40 | < 4.40 | < 4.40 |  |
| CC1(C)CCc2c(CCc3ccccc3)cc(O)cc2O1 | < 4.40 | < 4.40 | < 4.40 | < 4.40 | < 4.40 | < 4.40 | < 4.40 | < 4.40 | < 4.40 | Active |
